Legend:
[1] = test system: A549; test: Concentration required for 50% growth inhibition of human A549 cancer cell lines after 3 days of culture; format: functional, cell-based; conditions: A549, 72 h
Procedure, shortened: (§1)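 MTT overall-growth assay on the five lines. Cells were plated for 24 h at 10 000–40 000 cells/mL, depending on cell type. Nine concentrations from 10^-9 to 10^-5 M in semilog steps were applied for 72 h. Formazan was read at 570 nm against a 630 nm reference, in sextuplicate. IC50 = concentration reducing overall growth by 50% versus untreated control.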

[2] = test system: U373 MG; test: Concentration required for 50% growth inhibition of human U373 cancer cell lines after 3 days of culture; format: functional, cell-based, U-373MG ATCC; conditions: 72 h; procedure, shortened: as §1
[3] = test system: LoVo; test: Concentration required for 50% growth inhibition of human LoVo cancer cell lines after 3 days of culture; format: functional, cell-based; conditions: 72 h; procedure, shortened: as §1
[4] = test system: Mus musculus; test: Maximum tolerated dose after intraperitoneal administration in mouse (period of 28 days); format: functional
Procedure, shortened: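 Healthy, non-tumour-bearing B6D2F1 mice given one acute intraperitoneal dose, three mice per dose group, doses 5, 10, 20, 40, 80, 120 and 160 mg/kg. Survival and body weight followed for 28 days after injection. MTD is the highest single dose causing no deaths over the period.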

[5] = Concentration required for 50% growth inhibition of human Hs 683 cancer cell lines after 3 days of culture; format: functional, cell-based; conditions: 72 h; procedure, shortened: as §1
[6] = test system: HCT-15; test: Concentration required for 50% growth inhibition of human HCT-15 cancer cell lines after 3 days of culture; format: functional, cell-based; conditions: HCT-15, 72 h; procedure, shortened: as §1
[7] = target: Sodium/potassium-transporting ATPase subunit alpha-1 (Sus scrofa, UniProt P05024); test: In vitro inhibitory activity against porcine Na+/K+-ATPase
Procedure, shortened: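 Porcine cerebral cortex Na+/K+-ATPase (3 × 10-3 units), preincubated 30 min at 37 °C in 30 mM Tris-HCl pH 7.4, 5 mM MgCl2 with inhibitor (1 to 50 000 nM). ADP formation coupled via pyruvate kinase/lactate dehydrogenase, excess phosphoenolpyruvate, to NADH oxidation.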

C[C@@H]1C[C@@]2(N=C(N)CS2)C2(O[Si](C)(C)C)O[C@@H]3C[C@@]4(CO)[C@@H](CC[C@@H]5[C@@H]4CC[C@]4(C)[C@@H](C6=CC(=O)OC6)CC[C@]54CO[Si](C)(C)C)C[C@H]3O[C@@H]2O1 (stereo partly specified)
IC50 [1]: 0.126 µM
IC50 [2]: 0.925 µM
IC50 [3]: 0.34 µM
MTD [4]: >160 mg/kg
IC50 [5]: 0.346 µM
IC50 [6]: 0.454 µM
IC50 [7]: 1.89 µM

CC(=O)OC[C@]12C[C@H]3OC4(O[Si](C)(C)C)[C@@H](O[C@H](C)C[C@@]45N=C(N)CS5)O[C@@H]3C[C@@H]1CC[C@@H]1[C@@H]2CC[C@]2(C)[C@@H](C3=CC(=O)OC3)CC[C@]12CO[Si](C)(C)C (stereo partly specified)
IC50 [1]: > 10 µM
IC50 [2]: > 10 µM
IC50 [3]: 9.57 µM
MTD [4]: >160 mg/kg
IC50 [5]: 7.92 µM
IC50 [6]: > 10 µM
IC50 [7]: > 50 µM

C[C@@H]1C[C@@]2(N=C(N)CS2)C2(O[Si](C)(C)C)O[C@@H]3C[C@@]4(C=O)[C@@H](CC[C@@H]5[C@@H]4CC[C@]4(C)[C@@H](C6=CC(=O)OC6)CC[C@]54CO[Si](C)(C)C)C[C@H]3O[C@@H]2O1 (stereo partly specified)
IC50 [1]: 7.54 µM
IC50 [2]: > 10 µM
IC50 [3]: > 10 µM
MTD [4]: >160 mg/kg
IC50 [5]: 8.6 µM
IC50 [6]: > 10 µM
IC50 [7]: 50 µM

Reference: ChEMBL document CHEMBL1144441, “Identification of a novel cardenolide (2''-oxovoruscharin) from Calotropis procera and the hemisynthesis of novel derivatives displaying potent in vitro antitumor activities and high in vivo tolerance: structure-activity relationship analyses” (J Med Chem, 2005)
